Drawing on ChEMBL document CHEMBL2331219, “Synthesis and anti-Candida activity of novel 2-hydrazino-1,3-thiazole derivatives” (Bioorg Med Chem Lett, 2013), this text covers MIC and viability for ten molecules.

One may read the MIC as the lowest concentration that inhibits growth of the organism.

The test system of series [1] is Candida parapsilosis. The series is described as follows: Antifungal activity against anidulafungin-resistant Candida parapsilosis isolate 22019 assessed as growth inhibition after 24 to 48 hrs by CLSI microbroth dilution method. Type of series: functional. Particulars: Lodderomyces parapsilosis. In short, it runs like this:
(§1)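 Microbroth dilution per CLSI M27-A3. Isolates subcultured for purity, incubated at 35 °C; five colonies >1 mm suspended in saline, adjusted to 0.5 × 10³ to 2.5 × 10³ in RPMI 1640 buffered to pH 7.0 with 0.165 M MOPS. Compounds diluted in RPMI to final […]. Read visually after 24 h and 48 h at 35 °C; MIC judged by turbidity against drug-free growth control.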
Background: In broth dilution the organism is exposed to a series of concentrations in liquid medium.

Series [2] relates to Candida parapsilosis. In words: Antifungal activity against anidulafungin-resistant Candida parapsilosis ANF8 assessed as growth inhibition after 24 to 48 hrs by CLSI microbroth dilution method. Type of series: functional. To be noted: Lodderomyces parapsilosis. In a few lines: as §1
In series [3] the test system is Nakaseomyces glabratus. The series is described as follows: Antifungal activity against fluconazole-resistant Candida glabrata isolate 6258 assessed as growth inhibition after 24 to 48 hrs by CLSI microbroth dilution method. It is filed as functional. In a few lines:
as §1

Series [4] concerns Nakaseomyces glabratus. The series is described as follows: Antifungal activity against voriconazole-resistant Candida glabrata clinical isolate 730 assessed as growth inhibition after 24 to 48 hrs by CLSI microbroth dilution method. It is filed as functional. In a few lines: as §1
The test system of series [5] is Nakaseomyces glabratus. In words: Antifungal activity against voriconazole-resistant Candida glabrata clinical isolate 724 assessed as growth inhibition after 24 to 48 hrs by CLSI microbroth dilution method. Type of series: functional. In short, it runs like this:
as §1

The subject of series [6] is Candida albicans. The series is described as follows: Antifungal activity against azole-resistant Candida albicans clinical isolate 7.O.A assessed as growth inhibition after 24 to 48 hrs by CLSI microbroth dilution method. Type of series: functional. In a few lines: as §1
Series [7] has as its system Candida albicans. In words: Antifungal activity against fluconazole-resistant Candida albicans clinical isolate 5.O.A assessed as growth inhibition after 24 to 48 hrs by CLSI microbroth dilution method. It is filed as functional. In short, it runs like this:
as §1

Series [8] concerns Candida albicans. The series is described as follows: Antifungal activity against caspofungin-resistant Candida albicans assessed as growth inhibition after 24 to 48 hrs by CLSI microbroth dilution method.
Series [9] can be described thus: Cytotoxicity against mouse NIH/3T3 cells assessed as cell viability at 62.5 ug/mL after 24 hrs by MTT assay relative to control. It is filed as cell-based, NIH3T3. Particulars: read-out: Activity. In a few lines: (§2)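 NIH/3T3 fibroblasts kept in DMEM with 10% fetal calf serum, penicillin/streptomycin, 37 °C, 5% CO2. Cells seeded at 2 × 10⁴ cells/mL, grown 24 h, then given compound (DMSO stock diluted in medium, final DMSO <0.1%) for 24 h. MTT at 0.5 mg/mL final added for 4 h, formazan dissolved in DMSO, absorbance read at 540 nm. Triplicate wells, mean ± SD, assay run twice.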
(Tetrazolium dyes change colour on reduction, which living cells bring about.)

Series [10] in a line: Cytotoxicity against mouse NIH/3T3 cells assessed as cell viability at 31.3 ug/mL after 24 hrs by MTT assay relative to control. It is filed as cell-based, NIH3T3. Particulars: read-out: Activity. In short, it runs like this:
as §2

A short description of series [11]: Cytotoxicity against mouse NIH/3T3 cells assessed as cell viability at 1 ug/mL after 24 hrs by MTT assay relative to control. Type of series: cell-based, NIH3T3. To be noted: read-out: Activity. In short, it runs like this:
as §2

A short description of series [12]: Cytotoxicity against mouse NIH/3T3 cells assessed as cell viability at 0.5 ug/mL after 24 hrs by MTT assay relative to control. Type of series: cell-based, NIH3T3. To be noted: read-out: Activity. In a few lines:
as §2

Values after ≈ are worked out from the molar mass of the structure shown.

In the case of `COc1ccc(O)c(-c2csc(N/N=C/c3cnc[nH]3)n2)c1`, the MIC with Candida parapsilosis [1], in the series with Candida parapsilosis [2], in the series on Nakaseomyces glabratus [3], in the series with Nakaseomyces glabratus [4], with Nakaseomyces glabratus [5] and in the series with Candida albicans [6] was over 16 µg/mL throughout. Besides, the MIC in the series with Candida albicans [7] and with Candida albicans [8] was over 16 µg/mL each time.

As to `COc1ccc(O)c(-c2csc(N/N=C/c3c(-c4ccccc4)nc4scc(C)n34)n2)c1`, in [9], the viability at 24 h, 62.5 ug/mL was 59.5%. The viability at 24 h, 31.3 ug/mL in series [10] was 64.1%. The viability at 24 h, 1 ug/mL in series [11] was 90%. Besides, the viability at 24 h, 0.5 ug/mL in series [12] is 94.6%. The MIC in the series on Candida parapsilosis [1] is over 16 µg/mL; in the series with Candida parapsilosis [2] it was 4 µg/mL (≈ 8.67 µM); in the series on Nakaseomyces glabratus [3] it was over 16 µg/mL; with Nakaseomyces glabratus [4], 2 µg/mL (≈ 4.33 µM); in the series on Nakaseomyces glabratus [5] it was over 16 µg/mL; in the series on Candida albicans [6], over 16 µg/mL. Besides, the MIC in the series with Candida albicans [7] and in the series with Candida albicans [8] was over 16 µg/mL throughout.

Regarding `C/C(=N\Nc1nc([C@H](C)NC(=O)OCc2ccccc2)cs1)c1ccc2c(c1)CCC2`, the MIC in the series with Candida parapsilosis [1], in the series on Candida parapsilosis [2], in the series on Nakaseomyces glabratus [3], in the series with Nakaseomyces glabratus [4], in the series on Nakaseomyces glabratus [5] and with Candida albicans [6] was over 16 µg/mL each time. In addition, the MIC in the series on Candida albicans [7] and in the series on Candida albicans [8] was over 16 µg/mL throughout.

With `C/C(=N\Nc1nc([C@H](Cc2ccccc2)NC(=O)OCc2ccccc2)cs1)c1ccc2c(c1)CCC2`, the MIC in the series on Candida parapsilosis [1], in the series on Candida parapsilosis [2], in the series on Nakaseomyces glabratus [3], with Nakaseomyces glabratus [4], in the series with Nakaseomyces glabratus [5] and in the series with Candida albicans [6] was over 16 µg/mL in each case. The MIC in the series with Candida albicans [7] and with Candida albicans [8] was over 16 µg/mL throughout.

On to `C/C(=N\Nc1nc([C@H](Cc2c[nH]c3ccccc23)NC(=O)OCc2ccccc2)cs1)c1ccc2c(c1)CCC2`, for which the minimal inhibitory concentration (MIC) in the series with Candida parapsilosis [1] is 8 µg/mL (≈ 14.6 µM); with Candida parapsilosis [2], over 16 µg/mL; with Nakaseomyces glabratus [3], over 16 µg/mL; with Nakaseomyces glabratus [4] it was 8 µg/mL (≈ 14.6 µM); in the series with Nakaseomyces glabratus [5], over 16 µg/mL; in the series on Candida albicans [6] it was over 16 µg/mL. Moreover, the MIC with Candida albicans [7] and with Candida albicans [8] was over 16 µg/mL throughout.

As to `C[C@@H]1[C@H](O)[C@@H](C)/C=C/C=C/C=C/C=C/C=C/C=C/C=C/[C@H](O[C@@H]2O[C@H](C)[C@@H](O)[C@H](N)[C@@H]2O)C[C@@H]2O[C@](O)(C[C@@H](O)C[C@@H](O)[C@H](O)CC[C@@H](O)C[C@@H](O)CC(=O)O[C@H]1C)C[C@H](O)[C@H]2C(=O)O` [AMPHOTERICIN B], the MIC in the series with Candida parapsilosis [1] was found to be 1 µg/mL (≈ 1.08 µM); with Candida parapsilosis [2] it was 0.5 µg/mL (≈ 0.541 µM); in the series on Nakaseomyces glabratus [3], 1 µg/mL (≈ 1.08 µM); in the series with Nakaseomyces glabratus [4] it was 1 µg/mL (≈ 1.08 µM); with Nakaseomyces glabratus [5], 0.5 µg/mL (≈ 0.541 µM); in the series with Candida albicans [6], 0.5 µg/mL (≈ 0.541 µM). Moreover, the MIC in the series with Candida albicans [7] and with Candida albicans [8] was 0.5 µg/mL (≈ 0.541 µM) each time.

As for `CC[C@H](C)C[C@H](C)CCCCCCCCC(=O)N[C@H]1C[C@@H](O)[C@@H](NCCN)NC(=O)[C@@H]2[C@@H](O)CCN2C(=O)[C@H]([C@H](O)CCN)NC(=O)[C@H]([C@H](O)[C@@H](O)c2ccc(O)cc2)NC(=O)[C@@H]2C[C@@H](O)CN2C(=O)[C@H]([C@@H](C)O)NC1=O` [CASPOFUNGIN], the MIC with Candida parapsilosis [1] turned out to be 0.5 µg/mL (≈ 0.457 µM); in the series with Candida parapsilosis [2], 8 µg/mL (≈ 7.32 µM); with Nakaseomyces glabratus [3] it was 2 µg/mL (≈ 1.83 µM); in the series on Nakaseomyces glabratus [4], 2 µg/mL (≈ 1.83 µM); with Nakaseomyces glabratus [5], 0.5 µg/mL (≈ 0.457 µM); in the series with Candida albicans [6], 0.25 µg/mL (≈ 0.229 µM). The MIC with Candida albicans [7] and in the series on Candida albicans [8] was 0.5 µg/mL (≈ 0.457 µM) each time.

Turning to `OC(Cn1cncn1)(Cn1cncn1)c1ccc(F)cc1F` [FLUCONAZOLE], the MIC in the series with Candida parapsilosis [1] is 64 µg/mL (≈ 209 µM); in the series with Candida parapsilosis [2], 1 µg/mL (≈ 3.27 µM); with Nakaseomyces glabratus [3], 16 µg/mL (≈ 52.2 µM); in the series on Nakaseomyces glabratus [4], 64 µg/mL (≈ 209 µM); in the series with Nakaseomyces glabratus [5] it was 64 µg/mL (≈ 209 µM); with Candida albicans [6] it was over 64 µg/mL. Moreover, the results for the MIC in the series with Candida albicans [7] and in the series with Candida albicans [8] were 32 µg/mL (≈ 104 µM) and 0.125 µg/mL (≈ 0.408 µM), respectively.

On to `CCC(C)n1ncn(-c2ccc(N3CCN(c4ccc(OCC5COC(Cn6cncn6)(c6ccc(Cl)cc6Cl)O5)cc4)CC3)cc2)c1=O` (centres undefined) [ITRACONAZOLE], for which the MIC in the series on Candida parapsilosis [1] is 0.5 µg/mL (≈ 0.709 µM); in the series on Candida parapsilosis [2], 0.03 µg/mL (≈ 0.0425 µM); in the series with Nakaseomyces glabratus [3] it was 0.5 µg/mL (≈ 0.709 µM); in the series on Nakaseomyces glabratus [4], 1 µg/mL (≈ 1.42 µM); with Nakaseomyces glabratus [5], 2 µg/mL (≈ 2.83 µM); with Candida albicans [6], over 16 µg/mL. The MIC with Candida albicans [7] was 0.5 µg/mL (≈ 0.709 µM); in the series on Candida albicans [8] it was 0.03 µg/mL (≈ 0.0425 µM).

As for `C[C@@H](c1ncncc1F)[C@](O)(Cn1cncn1)c1ccc(F)cc1F` [VORICONAZOLE], the MIC in the series on Candida parapsilosis [1] was 0.25 µg/mL (≈ 0.716 µM); in the series on Candida parapsilosis [2], 0.06 µg/mL (≈ 0.172 µM); with Nakaseomyces glabratus [3], 2 µg/mL (≈ 5.73 µM); in the series with Nakaseomyces glabratus [4], 16 µg/mL (≈ 45.8 µM); with Nakaseomyces glabratus [5] it was 8 µg/mL (≈ 22.9 µM); in the series with Candida albicans [6] it was over 16 µg/mL. Also, the MIC in the series on Candida albicans [7] and in the series on Candida albicans [8] was 0.25 µg/mL (≈ 0.716 µM) each time.
